For assay [1], the species on record is Homo sapiens. In words: In vitro inhibition of ADP-induced human platelet aggregation. Format: functional. Summed up:
(§1)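 Human venous blood citrated with 10% v/v sodium citrate (3.8%); platelet-rich plasma spun at 300g, 10 min, 4 °C, used within 2 h. Compound in Me2SO (1% final) preincubated 10 min at room temperature; aggregation triggered by collagen 0.02 mg/mL final or ADP 0.85 μg/mL final; maximum rate read in Born aggregometer. EC50 from log dose–effect regression with 95% confidence limits.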

Assay [2] is filed under the species Homo sapiens. In words: In vitro inhibition of collagen-induced human platelet aggregation. Format: functional, organism-based. The procedure, abridged:
as §1

The species named for assay [3] is Homo sapiens. In words: Relative activity (compared to acetylsalicylic acid) for in vitro inhibition of collagen-induced human platelet aggregation. The assay is classed as functional.
The test system of assay [4] is Rattus norvegicus. In words: In vitro hypotensive activity in anesthetized rats after intraperitoneal administration. The assay is classed as functional. To be noted: ip, in the assay text read “In vivo” for “In vitro”. The procedure, abridged: (§2)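 Male Sprague-Dawley rats, 230-280 g, urethane-anesthetized (ip); carotid arterial pressure recorded continuously by pressure transducer. Compounds given ip at 2 mL/kg. ED20, dose lowering mean carotid pressure by 20%, from log dose–effect regression; dihydralazine as reference.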

Assay [5] has as its system Rattus norvegicus. In words: Activity relative to dihydralazine for in vitro hypotensive activity in anesthetized rats. The assay is classed as functional. Particulars: in the assay text read “in vivo” for “in vitro”. Summed up:
as §2

Assay [6] has as its system Rattus norvegicus. Nature of the assay: Ex vivo inhibition of collagen-induced rat platelet aggregation after peroral administration. The assay is classed as functional. Particulars: po. The procedure, abridged: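 Male Sprague-Dawley rats, 200-250 g, dosed orally, three rats per dose. Blood drawn by heart puncture under ether 1 h post-dose; platelet-rich plasma prepared by centrifugation; aggregation induced with collagen 0.02 mg/mL final, maximum rate read in Born aggregometer.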

A short description of assay [7]: In vitro inhibition of collagen induced aggregation of human plateles and the ratio of ED33 to EC50 was reported. Format: functional. The procedure, abridged:
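Ratio of oral ED33 (male Sprague-Dawley rats, 3 per dose, blood taken 1 h post-dose, collagen-triggered aggregation) to in vitro EC50 (human citrated platelet-rich plasma, 10 min room-temperature preincubation in 1% Me2SO, collagen 0.02 mg/mL final, regression-derived).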

The species named for assay [8] is Rattus norvegicus. In words: Relative activity in rats based on acetylsalicylic acid. Format: functional.

The values below come from ChEMBL document CHEMBL1122226, “6-Aryl-4,5-dihydro-3(2H)-pyridazinones. A new class of compounds with platelet aggregation inhibiting and hypotensive activities” (J Med Chem, 1983).

Converted amounts (≈) assume the structure as drawn. A value given as a limit tells only on which side of the number the result lay.

As usually defined, the EC50 is the concentration that produces a half-maximal response.

For `CC(=O)Nc1cccc(C2=NNC(=O)CC2)c1`, the EC50 was > 46.4 µg/mL in the assay filed under Homo sapiens [1] (Homo sapiens, read-out: EC50) and > 46.4 µg/mL in the assay filed under Homo sapiens [2] (Homo sapiens, read-out: EC50). Further, the Relative activity is <11 in the assay listed under Homo sapiens [3] and <0.34 in the assay with Rattus norvegicus [5]. In addition, the ED20 in the assay on Rattus norvegicus [4] is > 1 mg/kg.
`Nc1ccc(C2=NNC(=O)CC2)cc1`: the EC50 was 46.4 µg/mL (≈ 245 µM) in the assay listed under Homo sapiens [1] (Homo sapiens, read-out: EC50) and 14.8 µg/mL (≈ 78.2 µM) in the assay listed under Homo sapiens [2] (Homo sapiens, read-out: EC50). In addition, the Relative activity in the assay filed under Homo sapiens [3] is on record as 33; in the assay with Rattus norvegicus [5], 1.88. This compound returned an ED20 with Rattus norvegicus [4] of 0.18 mg/kg.
The matching figures for `C=CCNCC(=O)Nc1ccc(C2=NNC(=O)CC2)cc1.Cl`: ~21.5 µg/mL, ~4.64 µg/mL, ~107, <0.34 and > 1 mg/kg.
The matching figures for `CC1CC(c2ccc(N)cc2)=NNC1=O` (stereo not given): 43.8 µg/mL (≈ 216 µM), 46.9 µg/mL (≈ 231 µM), 11, <0.34 and > 1 mg/kg.
On the same counts, the results for `CC(Cl)C(=O)Nc1ccc(C2=NNC(=O)C(C)C2)cc1` (stereo not given) are 32.9 µg/mL (≈ 112 µM), 33.8 µg/mL (≈ 115 µM), 15, <0.34 and > 1 mg/kg.
For `C[N+]1(CC(=O)Nc2ccc(C3=NNC(=O)CC3)cc2)CCCC1.[Cl-]`, the EC50 in the assay listed under Homo sapiens [1] (Homo sapiens, read-out: EC50) was > 46.4 µg/mL; in the assay filed under Homo sapiens [2] (Homo sapiens, read-out: EC50), > 46.4 µg/mL. Also, the Relative activity in the assay listed under Homo sapiens [3] was <11; in the assay with Rattus norvegicus [5] it was <0.34. Moreover, the ED20 in the assay on Rattus norvegicus [4] is > 1 mg/kg.
Turning to `CC(C)NCC(=O)Nc1ccc(C2=NNC(=O)CC2)cc1.Cl`, the EC50 is ~46.4 µg/mL in the assay filed under Homo sapiens [1] (Homo sapiens, read-out: EC50) and ~21.5 µg/mL in the assay filed under Homo sapiens [2] (Homo sapiens, read-out: EC50). For the same compound, the Relative activity in the assay listed under Homo sapiens [3] is on record as ~23; in the assay on Rattus norvegicus [5], <0.34. Further, the ED20 with Rattus norvegicus [4] was > 1 mg/kg.
As for `CC1CC(=O)NN=C1c1ccc(NC(=O)CCCCl)cc1` (stereo not given), the EC50 came out at 1.63 µg/mL (≈ 5.3 µM) in the assay filed under Homo sapiens [1] (Homo sapiens, read-out: EC50) and 1.66 µg/mL (≈ 5.39 µM) in the assay filed under Homo sapiens [2] (Homo sapiens, read-out: EC50). In the assay listed under Homo sapiens [3], this compound showed a Relative activity of 298. In addition, the ED20 in the assay with Rattus norvegicus [4] turned out to be 0.32 mg/kg.
Take `Nc1cccc(C2=NNC(=O)CC2)c1`: the EC50 in the assay listed under Homo sapiens [1] (Homo sapiens, read-out: EC50) was > 46.4 µg/mL; in the assay filed under Homo sapiens [2] (Homo sapiens, read-out: EC50), > 46.4 µg/mL. The values for the Relative activity in the assay filed under Homo sapiens [3] and with Rattus norvegicus [5] were <11 and <0.34, respectively. The ED20 in the assay with Rattus norvegicus [4] was > 1 mg/kg.
Take `CN1N=C(c2ccc(N)cc2)CCC1=O`: the EC50 in the assay filed under Homo sapiens [1] (Homo sapiens, read-out: EC50) is > 46.4 µg/mL; in the assay listed under Homo sapiens [2] (Homo sapiens, read-out: EC50) it was > 46.4 µg/mL. For the same compound, the Relative activity in the assay filed under Homo sapiens [3] is <11; in the assay with Rattus norvegicus [5], <0.34. The ED20 in the assay with Rattus norvegicus [4] was > 1 mg/kg.
Take `CC(=O)Nc1ccc(C2=NNC(=O)CC2)cc1`: the concentration for a half-maximal effect (EC50) turned out to be 1 µg/mL (≈ 4.32 µM) in the assay listed under Homo sapiens [1] (Homo sapiens, read-out: EC50) and 1.09 µg/mL (≈ 4.71 µM) in the assay filed under Homo sapiens [2] (Homo sapiens, read-out: EC50). Besides, the values for the Relative activity in the assay listed under Homo sapiens [3] and with Rattus norvegicus [5] were 453 and 1.69, respectively. This compound also displayed an ED20 with Rattus norvegicus [4] of 0.2 mg/kg.
The matching figures for `CCN(CC)CC(=O)Nc1ccc(C2=NNC(=O)CC2)cc1.Cl`: ~10 µg/mL, ~10 µg/mL, ~49, <0.34 and > 1 mg/kg.
On the same counts, the results for `O=C1CCC(c2ccc(NC(=O)CCCCl)cc2)=NN1` are > 46.4 µg/mL, > 46.4 µg/mL, <11, <0.34 and > 1 mg/kg.
The matching figures for `CCCNCC(=O)Nc1ccc(C2=NNC(=O)CC2)cc1.Cl`: ~46.4 µg/mL, ~10 µg/mL, ~49, <0.34 and > 1 mg/kg.
Turning to `N/N=c1\[nH][nH]/c(=N\N)c2ccccc12` [DIHYDRALAZINE], the results for the EC50 in the assay filed under Homo sapiens [1] and in the assay filed under Homo sapiens [2] were 310 µg/mL (≈ 1630 µM) and 149 µg/mL (≈ 783 µM), respectively. Moreover, the Relative activity in the assay listed under Homo sapiens [3] is 3; with Rattus norvegicus [5], 1. The ED20 in the assay with Rattus norvegicus [4] was 0.34 mg/kg.
With `CC(Br)C(=O)Nc1ccc(C2=NNC(=O)CC2C)cc1` (stereo not given), in the assay listed under Homo sapiens [1] (Homo sapiens, read-out: EC50), the EC50 worked out at 0.26 µg/mL (≈ 0.769 µM). Further, the ED20 in the assay on Rattus norvegicus [4] amounted to 0.4 mg/kg. The compound further showed an ED33 with Rattus norvegicus [6] of 8.18 mg/kg. Further, the Ratio in assay [7] was found to be 14.1. Besides, the Relative activity in the assay on Rattus norvegicus [5] is listed as 0.85; in the assay listed under Rattus norvegicus [8], 28.5.
For `O=C1CCC(c2ccc(NC(=O)CN3CCOCC3)cc2)=NN1`, the EC50 in the assay filed under Homo sapiens [1] (Homo sapiens, read-out: EC50) was ~46.4 µg/mL (≈ 147 µM); in the assay listed under Homo sapiens [2] (Homo sapiens, read-out: EC50), ~21.5 µg/mL (≈ 68 µM). Moreover, the values for the Relative activity in the assay filed under Homo sapiens [3] and with Rattus norvegicus [5] were ~23 and <0.34, respectively. In the assay with Rattus norvegicus [4], the ED20 was > 1 mg/kg.
